Rows were chosen to be rich in hits. Some 1.3% of all compounds tested hit in one or more screens of this group.
FN deposition inh = fibronectin deposition inhibition. AH1F fibroblasts, Alexa488-fibronectin deposition fluorescence, overnight. actives 0.086% (n = 350,000). AID 743247. inhibition, % at 12.6 µM;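 active = mean inhibition across replicates of 30% or more, regardless of how many single replicates reach that level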
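Material: AH1F fibroblast monolayer depositing Alexa488-labelled fibronectin into matrix | Input: 10000 AH1F cells/well | Medium: DMEM plus 2% serum, read in PBS | Reagent: Alexa488-fibronectin, 24 nM final in well | Compound dosing: One dose per compound, pinned | Schedule: 1 h adhesion, overnight exposure | Measured by: Fluorescence at 485 nm excitation, 525 nm emission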
PAX8 inh HTS = inhibitors of PAX8 transcriptional activity in RMG-I cells | actives 1.2% (n = 360,000) | RMG-I TPO-luciferase reporter, SteadyGlo, 24 h | inhibition, % at 12.6 µM;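 active = mean replicate inhibition at least 60% with every replicate also reaching 60%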;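 also: luciferase light reporting Pax8 driven TPO promoter activity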
RAD54 branch = blocks human RAD54 Holliday junction branch migration. Q92698. FAM/BHQ fluorescence. actives 0.14% (n = 360,000). inhibition, % at 10.4 µM;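 active = mean normalized replicate activity at least 40 and at least half of replicates scoring 40 or more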;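 also: inhibitors cause a drop in the FAM fluorescence signal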
Target sequence (Q92698 whole entry, looked up): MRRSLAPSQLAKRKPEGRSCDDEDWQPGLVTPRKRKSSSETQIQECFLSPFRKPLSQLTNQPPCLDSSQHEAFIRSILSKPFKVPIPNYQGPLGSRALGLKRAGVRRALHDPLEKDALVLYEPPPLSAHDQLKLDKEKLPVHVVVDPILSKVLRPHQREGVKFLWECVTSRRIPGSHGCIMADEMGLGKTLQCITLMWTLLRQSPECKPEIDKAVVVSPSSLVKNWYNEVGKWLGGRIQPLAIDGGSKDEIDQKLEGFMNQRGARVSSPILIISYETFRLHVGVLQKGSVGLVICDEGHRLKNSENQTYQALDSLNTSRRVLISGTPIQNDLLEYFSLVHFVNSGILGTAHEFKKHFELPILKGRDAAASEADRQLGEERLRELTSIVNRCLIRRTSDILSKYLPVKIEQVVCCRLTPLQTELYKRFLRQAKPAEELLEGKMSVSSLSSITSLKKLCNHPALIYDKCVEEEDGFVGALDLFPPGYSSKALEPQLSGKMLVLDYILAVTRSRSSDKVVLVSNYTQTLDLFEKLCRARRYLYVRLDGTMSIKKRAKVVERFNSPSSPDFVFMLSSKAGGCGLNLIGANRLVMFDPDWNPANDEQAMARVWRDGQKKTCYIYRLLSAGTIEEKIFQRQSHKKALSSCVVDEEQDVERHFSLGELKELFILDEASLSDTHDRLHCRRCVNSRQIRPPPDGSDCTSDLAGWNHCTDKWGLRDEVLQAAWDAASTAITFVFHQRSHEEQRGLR
RAD52 anneal inh = inhibitors of human RAD52 DNA annealing. AID 651710. recombinant RAD52 DNA annealing, FRET fluorescence. actives 0.46% (n = 360,000). P43351. inhibition, % at 18.7 µM;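 active = every replicate showing at least 50% inhibition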
Of the large screens only hits and unclear results are named; the others gave an inactive call; ! = a repeat was not active.

C[C@@H]1CN([C@H](C)CO)C(=O)c2cccc(NC(=O)Nc3ccccc3)c2O[C@H]1CN(C)Cc1ccc(C(=O)Nc2ccccc2N)cc1	none (no result: FN deposition inh)
O=C(N/N=C/c1cccs1)c1cccc(NC(=O)c2ccc(Cl)cc2)c1	FN deposition inh 35.2 (no result: RAD54 branch)
Cc1noc(C)c1NC(=O)Nc1cccc2c1O[C@H](CN(C)Cc1ccc(C(F)(F)F)cc1)[C@H](C)CN([C@@H](C)CO)C2=O	PAX8 inh HTS 81 (no result: FN deposition inh)
CC(C)CC#Cc1ccc([C@H]2[C@@H](CO)N3CCCCN(C(=O)Nc4ccccc4)C[C@@H]23)cc1	none (no result: RAD52 anneal inh)
N/C(=N\OC(=O)c1ccc(=O)n(Cc2ccccc2)c1)c1ccccn1	none
C[C@@H]1CN([C@@H](C)CO)C(=O)c2cc(-c3ccccc3)cnc2O[C@@H]1CN(C)Cc1ccccc1	FN deposition inh 38 (no result: PAX8 inh HTS)
C[C@@H]1CCCCO[C@@H](CN(C)Cc2ccc(Cl)c(Cl)c2)[C@H](C)CN([C@@H](C)CO)C(=O)c2cc(NC(=O)Nc3ccccc3)ccc2O1	PAX8 inh HTS 86
COc1ccc(NC(=O)CC2CCCC2)cc1OC	none
CCC[C@H](CN[C@@H](CNC)[C@H](C)CC)NCCc1cc(C(F)(F)F)cc(C(F)(F)F)c1	PAX8 inh HTS 97.1
O=C(Nc1ccc([N+](=O)[O-])cc1)Nc1ccc(OC(F)F)c(Cl)c1	PAX8 inh HTS 83 (no result: RAD54 branch, RAD52 anneal inh)
CCc1cc(-c2n[nH]c(C)c2-c2nc3ccccc3n2C)c(O)cc1O	PAX8 inh HTS 119.8
CSc1nc(NCC(C)C)c2c3c(sc2n1)CN(C)CC3	none (no result: FN deposition inh, PAX8 inh HTS, RAD52 anneal inh)
Cc1ccc(NC=C(S(=O)(=O)c2ccccc2)S(=O)(=O)c2ccccc2)c(C)c1	none (no result: FN deposition inh, PAX8 inh HTS, RAD52 anneal inh)
CCN(CC)S(=O)(=O)c1cc(NC(=O)C2CCN(c3ncnc4sc(C)c(C)c34)CC2)ccc1Cl	PAX8 inh HTS 72
CC(=O)Oc1ccccc1C(=O)Nc1ccccc1	none
Cc1nc2ccccc2n1/N=C/c1ccc([N+](=O)[O-])s1	PAX8 inh HTS 62 (no result: RAD54 branch)
CC1(C)CC(=O)C2=C(C1)Nc1ccccc1N(C(=O)C1CC1)C2c1ccco1 (centres undefined)	none
C[C@@H]1CCCCO[C@H](CN(C)S(C)(=O)=O)[C@H](C)CN([C@@H](C)CO)C(=O)c2cc(NS(=O)(=O)c3cccs3)ccc2O1	none (no result: FN deposition inh, PAX8 inh HTS)
Nc1nc(CCl)nc(Nc2ccccc2)n1	PAX8 inh HTS 88 (no result: RAD54 branch)
O=C1OCC2=C1C(c1ccc3c(c1)OCO3)c1cc3c(cc1O2)OCO3 (centres undefined)	none (no result: RAD54 branch)
CC(Oc1ccccc1)C(=O)Nc1nc2c(s1)C(=O)CC(C)(C)C2 (centres undefined)	none (no result: FN deposition inh, PAX8 inh HTS, RAD52 anneal inh)
CC(C)N1CCc2c(sc(NC(=O)c3cc(-c4cccs4)nc4ccccc34)c2C(N)=O)C1	RAD54 branch 78.0 (no result: FN deposition inh, PAX8 inh HTS, RAD52 anneal inh)
Cc1ccc(-c2cc(NC=O)c3ncc(-c4cccc(C(=O)N(C)C)c4)n3c2)cc1	none
C[C@@H]1CN([C@H](C)CO)C(=O)c2cc(NC(=O)Nc3ccccc3)ccc2O[C@@H](C)CCCCO[C@@H]1CN(C)Cc1ccc(Cl)c(Cl)c1	PAX8 inh HTS 86
C#CCN(C[C@@H]1[C@@H](OC(=O)NC2CC2)[C@@H](OC(=O)NC2CC2)Cn2c(=O)n(CCCCCC)c(=O)n21)S(=O)(=O)c1ccc(C)cc1	none
COc1ccc2c(c1)C(CC(C)=O)N(c1ccc(-c3cccs3)cc1)C(c1ccsc1)=C2 (centres undefined)	PAX8 inh HTS 64.0 (no result: RAD54 branch)
COc1ccc(-c2cc(C(=O)Nc3cc(OC)cc(C(=O)Nc4cccc(C(F)(F)F)c4)c3)[nH]n2)cc1	PAX8 inh HTS 72!
Cc1ccc(C2=Nn3c(COc4ccc(Cl)cc4)nnc3SC2CC(=O)O)cc1 (centres undefined)	none
C[C@@H]1CN([C@H](C)CO)C(=O)CCCn2nncc2CO[C@@H]1CN(C)C(=O)CCC(F)(F)F	none
C=C(CN(C)C)C(=O)c1ccc(OC2OC(COC(C)=O)C(OC(C)=O)C(OC(C)=O)C2OC(C)=O)cc1 (centres undefined)	PAX8 inh HTS 83 (no result: RAD54 branch)
O=c1c2ccccc2oc2cc(NCCCn3ccnc3)ccc12	none
N#CC(=C1C=CC(=NO)C(Cl)=C1)c1ccccc1	PAX8 inh HTS 73 (no result: RAD54 branch)
C=CCNC(=O)[C@@H]1[C@H]2C(=O)O[C@H](c3ccccc3)[C@H](c3ccccc3)N2[C@H](c2ccccc2OCCO)[C@@]12C(=O)N(C(=O)OCCOC)c1ccc(C#CCC(C(=O)OC)C(=O)OC)cc12	PAX8 inh HTS 104 (no result: FN deposition inh)
C[C@H](CO)N1C[C@H](C)[C@H](CN(C)Cc2ccc(-c3ccccc3)cc2)Oc2ccc(NC(=O)CCCN(C)C)cc2C1=O	FN deposition inh 53
O=C(NCCN1C(=O)S/C(=C\c2ccc(Cl)c([N+](=O)[O-])c2)C1=O)C1=COCCO1	PAX8 inh HTS 70
Cc1noc(C)c1S(=O)(=O)Nc1ccc2c(c1)CC(=O)N([C@@H](C)CO)C[C@@H](C)[C@@H](CN(C)Cc1ccccc1)O2	none
Cc1noc(C)c1S(=O)(=O)N(C)C[C@H]1OCCCC[C@@H](C)Oc2ccc(NS(=O)(=O)c3ccc(Cl)cc3)cc2C(=O)N([C@@H](C)CO)C[C@@H]1C	PAX8 inh HTS 88 (no result: FN deposition inh)
CN=c1scc(-c2ccccc2F)n1/N=C/c1ccc[nH]1	PAX8 inh HTS 96 (no result: RAD54 branch)
